Inhibition and IC50 data for 2 compounds are collected here from ChEMBL document CHEMBL1154497, “Evaluating the potential of vacuolar ATPase inhibitors as anticancer agents and multigram synthesis of the potent salicylihalamide analog saliphenylhalamide” (Bioorg Med Chem Lett, 2008).

Series [1] can be described thus: Growth inhibition of human HME50T cells at 100 nM. It counts as functional.
A short description of series [2]: Growth inhibition of human HME50 cells at 100 nM. It counts as cell-based.
Series [3] has as its system HepG2. In words: Cytotoxicity against human HepG2 cells expressing vacuolar ATPase. It counts as functional, cell-based. The method in brief: (§1)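 Cancer cell lines treated across a range of compound concentrations; the concentration inhibiting growth by 50% was calculated. IC50 given as average ± standard deviation of three experiments.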
For series [4], the system named is SK-HEP1. The series is described as follows: Cytotoxicity against human SKHEP1 cells expressing vacuolar ATPase. It counts as functional, cell-based. The method in brief: as §1
In series [5] the test system is HCT-116. In words: Cytotoxicity against human HCT116 cells expressing vacuolar ATPase. It counts as functional, cell-based. The method in brief:
as §1

Series [6] has as its system HCT-15. In words: Cytotoxicity against human HCT15 cells expressing vacuolar ATPase. It counts as functional, cell-based. The method in brief: as §1
Series [7] relates to HT-29. The series is described as follows: Cytotoxicity against human HT-29 cells expressing vacuolar ATPase. It counts as functional, cell-based. The method in brief:
as §1

Series [8] deals with SW480. The series is described as follows: Cytotoxicity against human SW480 cells expressing vacuolar ATPase. It counts as functional, cell-based. The method in brief: as §1
Series [9] deals with SK-MEL-5. The series is described as follows: Cytotoxicity against human SK-MEL-5 cells expressing vacuolar ATPase. It counts as functional, cell-based. The method in brief: as §1
The test system of series [10] is SK-MEL-28. In words: Cytotoxicity against human SK-MEL-28 cells expressing vacuolar ATPase. It counts as functional, cell-based. The method in brief:
as §1

Series [11] concerns A2058. In words: Cytotoxicity against human A2058 cells expressing vacuolar ATPase. It counts as functional, cell-based. The method in brief:
as §1

Series [12] deals with HOS. In words: Cytotoxicity against human HOS cells expressing vacuolar ATPase. It counts as functional, cell-based. The method in brief:
as §1

The test system of series [13] is MG-63. In words: Cytotoxicity against human MG63 cells expressing vacuolar ATPase. It counts as functional, cell-based. The method in brief: as §1
Series [14] deals with ASPC1. The series is described as follows: Cytotoxicity against human AsPC1 cells expressing vacuolar ATPase. It counts as functional, cell-based. The method in brief: as §1
The test system of series [15] is PANC-1. The series is described as follows: Cytotoxicity against human PANC1 cells expressing vacuolar ATPase. It counts as functional, cell-based. The method in brief: as §1
Series [16] deals with MCF7. The series is described as follows: Cytotoxicity against human MCF7 cells expressing vacuolar ATPase. It counts as functional, cell-based. The method in brief:
as §1

Series [17] in a line: Cytotoxicity against human MCF7/DX cells expressing vacuolar ATPase. It counts as functional, cell-based. The method in brief: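 Doxorubicin-resistant MCF-7 subline, resistant to chemotherapeutics that are P-glycoprotein substrates. Cells treated across a range of compound concentrations; the concentration inhibiting growth by 50% was calculated. IC50 given as average ± standard deviation of three experiments.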

Series [18] relates to MDA-MB-231. In words: Cytotoxicity against human MDA-MB-231 cells expressing vacuolar ATPase. It counts as functional, cell-based. The method in brief: as §1
The test system of series [19] is NCI-H460. In words: Cytotoxicity against human NCI-H460 cells expressing vacuolar ATPase. It counts as functional, cell-based. The method in brief: as §1
Series [20] relates to NCI-H1299. In words: Cytotoxicity against human NCI-H1299 cells expressing vacuolar ATPase. It counts as functional, cell-based. The method in brief: as §1
Series [21] concerns A549. In words: Cytotoxicity against human A549 cells expressing vacuolar ATPase. It counts as functional, cell-based. The method in brief:
as §1

Series [22] concerns SK-MES-1. The series is described as follows: Cytotoxicity against human SKMES1 cells expressing vacuolar ATPase. It counts as functional, cell-based. The method in brief: as §1

Each structure is given as a SMILES string.

As for `CC/C=C\C=C/C(=O)N/C=C/C[C@H]1C[C@@H](O)[C@@H](C)C/C=C/Cc2cccc(O)c2C(=O)O1` [SALICYLIHALAMIDE A], the figures for the inhibition at 0.1 µM in series [1] and in series [2] were 75% and 60%, respectively.
Consider `C[C@H]1C/C=C/Cc2cccc(O)c2C(=O)O[C@@H](C/C=C/NC(=O)C#Cc2ccccc2)C[C@H]1O` [SALIPHENYLHALAMIDE], for which the IC50 in [3] was found to be 79.2 nM; in [4], 40.7 nM; in series [5] it was 69.3 nM; in series [6], 100 nM; in series [7], 89.9 nM; in [8], 425 nM. For the same compound, the IC50 amounted to 106 nM in [9]; 98.5 nM in [10]; 154 nM in [11]; 48.8 nM in [12]; 449 nM in series [13]; 75.9 nM in series [14]. Further, the half-inhibitory concentration (IC50) worked out at 124 nM in series [15]; 156 nM in [16]; 160 nM in series [17]; 180 nM in series [18]; 52.9 nM in series [19]; 77.2 nM in series [20]. The IC50 was determined as 146 nM in series [21] and 76.4 nM in [22]. This compound came in with an inhibition at 0.1 µM in series [1] of 95%.

Usually inhibition stands for the share of the control response that was lost under treatment. Lower therefore signals a weak effect. Usually IC50 stands for the concentration that inhibits the measured activity by half. Higher therefore signals weaker potency in that assay.
